The results in this text go back to BindingDB's records for doi:10.1021/acs.jmedchem.8b00139 (University Park Nottingham, 2018).

pKi: −log10 of the molar value.

One may read the pKi as the Ki on a negative log10 scale, so that one unit is a factor of ten. A low value points to a large Ki.

The assay has as its target P2Y purinoceptor 2 (Homo sapiens, UniProt P41231). Description: Displacement of (E)-2-((5-(7-Chloro-2-((3-((2-(6-(3-(5,5-difluoro-7,9-dimethyl-5H-5-lambda4,6-lambda4-dipyrrolo[1,2-c:2,1-f ][1,3,2]diazaborinin-3-yl)-propanamido)hexanamido)ethyl)amino)-3-oxopropyl)amino)-4Hbenzo[5,6]cyclohepta[1,2-d]thiazol-4-yl)-2-oxo-4-thioxo-3,4-dihydropyrimidin-1(2H)-yl)methyl)-N-(1H-tetrazol-5-yl)thiazole-4-carboxamide from human N-terminal NLuc-tagged P2Y2R expressed in human 1321N1 cells incubated for 1 hr by furimazine-based NanoBRET assay. In outline: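 Competition binding in 1321N1 cells expressing N-terminal NanoLuc-hP2Y2R. The fluorescent tracer was used at 1 µM (or the bodipy A tracer at 100 nM) against increasing concentrations of unlabeled ligand. After furimazine addition the BRET signal was read and pKi estimated; mean ± SEM of separate experiments.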

P2Y purinoceptor 2, sequence (P41231 whole entry): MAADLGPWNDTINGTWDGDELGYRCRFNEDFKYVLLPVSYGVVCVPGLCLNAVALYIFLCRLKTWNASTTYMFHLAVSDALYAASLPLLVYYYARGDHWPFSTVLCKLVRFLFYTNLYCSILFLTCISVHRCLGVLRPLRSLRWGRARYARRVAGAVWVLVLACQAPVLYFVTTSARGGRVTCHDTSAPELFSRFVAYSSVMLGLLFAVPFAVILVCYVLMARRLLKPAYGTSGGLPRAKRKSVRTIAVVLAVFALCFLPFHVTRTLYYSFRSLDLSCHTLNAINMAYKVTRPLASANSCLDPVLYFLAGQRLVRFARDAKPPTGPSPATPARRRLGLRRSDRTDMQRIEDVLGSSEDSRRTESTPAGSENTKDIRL

The compound `CCOCCNc1nc2c(s1)C=Cc1cc(Cl)ccc1[C@@H]2c1cn(C)c(=O)[nH]c1=S` showed a pKi of 5.28.
For `CCOCCNc1nc2c(s1)C=Cc1cc(Cl)ccc1[C@H]2c1cn(C)c(=O)[nH]c1=S`, the pKi is 6.56.
